Laboratory results: ChEMBL document CHEMBL3232922, “Discovery and SAR of 6-alkyl-2,4-diaminopyrimidines as histamine H₄ receptor antagonists” (J Med Chem, 2014)

Assays:
[1] = Tmax in beagle dog at 10 mg/kg, po; type: ADME, organism-based, Canis lupus familiaris; parameters: dose 10 mg/kg, route oral; conditions: in vivo
Histamine H3 receptor = Histamine H3 receptor (Homo sapiens, UniProt Q9Y5N1); test: Displacement of [3H]N-alpha-methylhistamine from human recombinant histamine H3 receptor expressed in SK-N-MC cells after 45 mins by competition binding analysis; type: cell-based
[2] = Clearance in rat at 2 mg/kg, iv; type: ADME, organism-based; parameters: dose 2 mg/kg, route intravenous; conditions: in vivo
Histamine H4 receptor [3] = target: T1, Histamine H4 receptor (Mus musculus, UniProt Q91ZY2); test: Partial agonist activity at mouse histamine H4 receptor
T1 sequence (Q91ZY2 whole entry): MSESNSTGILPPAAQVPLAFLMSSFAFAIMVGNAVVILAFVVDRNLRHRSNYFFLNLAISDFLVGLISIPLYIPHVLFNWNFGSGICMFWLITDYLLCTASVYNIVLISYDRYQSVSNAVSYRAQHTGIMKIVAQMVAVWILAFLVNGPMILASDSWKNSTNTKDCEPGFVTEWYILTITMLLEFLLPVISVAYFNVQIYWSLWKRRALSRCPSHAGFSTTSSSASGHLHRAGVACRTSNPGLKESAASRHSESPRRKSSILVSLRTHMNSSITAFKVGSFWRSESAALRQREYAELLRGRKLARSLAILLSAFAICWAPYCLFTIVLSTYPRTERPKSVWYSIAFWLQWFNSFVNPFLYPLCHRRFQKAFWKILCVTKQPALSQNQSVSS

[4] = AUC in Sprague-Dawley rat at 2 mg/kg, iv; type: ADME, organism-based; parameters: dose 2 mg/kg, route intravenous; conditions: plasma
[5] = Oral bioavailability in Sprague-Dawley rat at 10 mg/kg; type: ADME, organism-based; conditions: in vivo
[6] = Tmax in Sprague-Dawley rat at 10 mg/kg, po; type: ADME, organism-based; parameters: dose 10 mg/kg, route oral; conditions: in vivo
[7] = Oral bioavailability in beagle dog at 10 mg/kg; type: ADME, organism-based, Canis lupus familiaris; conditions: in vivo
[8] = Permeability from apical to basolateral side in human Caco cells; type: ADME, cell-based; conditions: Caco-2, read-out: permeability
Histamine H4 receptor [9] = target: T2, Histamine H4 receptor (Homo sapiens, UniProt Q9H3N8); test: Agonist activity at human H4 receptor; conditions: read-out: EC50
Histamine H4 receptor [10] = target: T2, Histamine H4 receptor; test: Displacement of [3H]histamine from human recombinant histamine H4 receptor expressed in SK-N-MC cells after 45 mins by competition binding analysis; type: cell-based
Histamine H4 receptor [11] = target: T1, Histamine H4 receptor; test: Displacement of [3H]histamine from mouse histamine H4 receptor expressed in SK-N-MC cells after 45 mins by competition binding analysis; type: cell-based
In short: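 Transfected cells expressing the H4 receptor, competition against [3H]histamine. Ki is the geometric mean of at least three independent determinations (each in triplicate), calculated by the Cheng–Prusoff equation.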

[12] = Volume of distribution at steady state in rat at 2 mg/kg, iv; type: ADME, organism-based; parameters: dose 2 mg/kg, route intravenous; conditions: in vivo, read-out: Vdss
[13] = Half life in rat microsomes; type: ADME, Microsome
[14] = target: Voltage-gated inwardly rectifying potassium channel KCNH2 (Homo sapiens, UniProt Q12809); test: Inhibition of human ERG channel transfected in HEK293 cells assessed as reduction in delayed rectifier current by patch clamp assay; type: cell-based
In short: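 The delayed rectifier current (IKr) was recorded in hERG-transfected HEK293 cells with the compound at 3 μM.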

Histamine H4 receptor [15] = target: T1, Histamine H4 receptor; test: Antagonist activity at mouse histamine H4 receptor expressed in SK-N-MC cells assessed as reduction of histamine-induced inhibition of cAMP-mediated beta-galactosidase reporter gene activity treated 10 mins prior to histamine challenge by microplate reader analysis; type: functional, cell-based; conditions: read-out: pA2 (converted)
[16] = Half life in beagle dog at 10 mg/kg, po; type: ADME, organism-based, Canis lupus familiaris; parameters: dose 10 mg/kg, route oral; conditions: in vivo
[17] = Oral bioavailability in rat at 10 mg/kg; type: ADME, organism-based; conditions: in vivo
Rattus norvegicus [18] = test: Volume of distribution at steady state in Sprague-Dawley rat at 2 mg/kg, iv; type: ADME, organism-based; parameters: dose 2 mg/kg, route intravenous; conditions: in vivo
[19] = Initial plasma concentration in beagle dog at 2 mg/kg, iv; type: ADME, organism-based, Canis lupus familiaris; parameters: dose 2 mg/kg, route intravenous
[20] = Half life in beagle dog at 2 mg/kg, iv; type: ADME, organism-based, Canis lupus familiaris; parameters: dose 2 mg/kg, route intravenous; conditions: in vivo
Canis familiaris [21] = test: Clearance in beagle dog at 2 mg/kg, iv; type: ADME, organism-based, Canis lupus familiaris; parameters: dose 2 mg/kg, route intravenous; conditions: in vivo
[22] = Cmax in beagle dog at 10 mg/kg, po; type: ADME, organism-based, Canis lupus familiaris; parameters: dose 10 mg/kg, route oral; conditions: in vivo
[23] = AUC in rat at 2 mg/kg, iv; type: ADME, organism-based; parameters: dose 2 mg/kg, route intravenous; conditions: plasma
[24] = AUC in Sprague-Dawley rat at 10 mg/kg, po; type: ADME, organism-based; parameters: dose 10 mg/kg, route oral; conditions: plasma
[25] = Initial plasma concentration in Sprague-Dawley rat at 2 mg/kg, iv; type: ADME, organism-based; parameters: dose 2 mg/kg, route intravenous
[26] = Cmax in rat at 10 mg/kg, po; type: ADME, organism-based; parameters: dose 10 mg/kg, route oral; conditions: in vivo
[27] = Half life in Sprague-Dawley rat at 10 mg/kg, po; type: ADME, organism-based; parameters: dose 10 mg/kg, route oral; conditions: in vivo
[28] = Cmax in Sprague-Dawley rat at 10 mg/kg, po; type: ADME, organism-based; parameters: dose 10 mg/kg, route oral; conditions: in vivo
[29] = Half life in human microsomes; type: ADME, Microsome
[30] = Volume of distribution at steady state in beagle dog at 2 mg/kg, iv; type: ADME, organism-based, Canis lupus familiaris; parameters: dose 2 mg/kg, route intravenous; conditions: in vivo, read-out: Vdss
[31] = Permeability from basolateral to apical side in human Caco cells; type: ADME, cell-based; conditions: Caco-2, read-out: permeability
Rattus norvegicus [32] = test: Half life in Sprague-Dawley rat at 2 mg/kg, iv; type: ADME, organism-based; parameters: dose 2 mg/kg, route intravenous; conditions: in vivo
hERG (KCNH2) = hERG (KCNH2) (Homo sapiens, UniProt Q12809); test: Inhibition of human ERG channel transfected in HEK293 cells assessed as reduction in delayed rectifier current at 3 uM by patch clamp assay; type: cell-based; conditions: HEK293 cells transfected with human ERG channel
[33] = Half life in rat at 2 mg/kg, iv; type: ADME, organism-based; parameters: dose 2 mg/kg, route intravenous; conditions: in vivo
Canis familiaris [34] = test: AUC in beagle dog at 2 mg/kg, iv; type: ADME, organism-based, Canis lupus familiaris, Plasma; parameters: dose 2 mg/kg, route intravenous; conditions: in vivo
[35] = AUC in beagle dog at 10 mg/kg, po; type: ADME, organism-based, Canis lupus familiaris; parameters: dose 10 mg/kg, route oral; conditions: plasma
[36] = Half life in rat at 10 mg/kg, po; type: ADME, organism-based; parameters: dose 10 mg/kg, route oral; conditions: in vivo
Rattus norvegicus [37] = test: Clearance in Sprague-Dawley rat at 2 mg/kg, iv; type: ADME, organism-based; parameters: dose 2 mg/kg, route intravenous; conditions: in vivo
Histamine H4 receptor [38] = target: T2, Histamine H4 receptor; test: Antagonist activity at human histamine H4 receptor expressed in SK-N-MC cells assessed as reduction of histamine-induced inhibition of cAMP-mediated beta-galactosidase reporter gene activity treated 10 mins prior to histamine challenge by microplate reader analysis; type: functional, cell-based; conditions: read-out: pA2 (converted)

T2 sequence (Q9H3N8 whole entry): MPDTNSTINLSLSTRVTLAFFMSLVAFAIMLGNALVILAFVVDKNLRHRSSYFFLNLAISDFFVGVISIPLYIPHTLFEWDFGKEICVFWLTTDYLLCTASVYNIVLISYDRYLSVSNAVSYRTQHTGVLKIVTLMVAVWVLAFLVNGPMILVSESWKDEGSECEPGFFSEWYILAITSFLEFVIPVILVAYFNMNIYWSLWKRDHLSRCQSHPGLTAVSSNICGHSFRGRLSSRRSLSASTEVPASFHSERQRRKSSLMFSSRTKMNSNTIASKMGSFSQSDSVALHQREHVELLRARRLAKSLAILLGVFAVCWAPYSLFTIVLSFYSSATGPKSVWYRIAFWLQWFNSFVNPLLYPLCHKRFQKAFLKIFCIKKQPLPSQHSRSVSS
Sequence of Histamine H3 receptor (Q9Y5N1 whole entry): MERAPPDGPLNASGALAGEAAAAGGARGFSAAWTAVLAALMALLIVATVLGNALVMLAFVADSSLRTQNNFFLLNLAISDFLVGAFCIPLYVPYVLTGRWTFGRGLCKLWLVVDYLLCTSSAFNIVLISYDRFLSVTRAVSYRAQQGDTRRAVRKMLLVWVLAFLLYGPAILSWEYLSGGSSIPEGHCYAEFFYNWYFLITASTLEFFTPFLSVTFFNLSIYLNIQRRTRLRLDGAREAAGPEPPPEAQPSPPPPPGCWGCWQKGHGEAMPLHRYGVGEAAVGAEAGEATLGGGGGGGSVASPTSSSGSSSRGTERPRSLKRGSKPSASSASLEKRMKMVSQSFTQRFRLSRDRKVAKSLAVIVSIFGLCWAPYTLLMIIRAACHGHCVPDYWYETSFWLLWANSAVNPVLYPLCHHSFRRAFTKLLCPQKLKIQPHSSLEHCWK
Sequence of Voltage-gated inwardly rectifying potassium channel KCNH2 (Q12809 whole entry): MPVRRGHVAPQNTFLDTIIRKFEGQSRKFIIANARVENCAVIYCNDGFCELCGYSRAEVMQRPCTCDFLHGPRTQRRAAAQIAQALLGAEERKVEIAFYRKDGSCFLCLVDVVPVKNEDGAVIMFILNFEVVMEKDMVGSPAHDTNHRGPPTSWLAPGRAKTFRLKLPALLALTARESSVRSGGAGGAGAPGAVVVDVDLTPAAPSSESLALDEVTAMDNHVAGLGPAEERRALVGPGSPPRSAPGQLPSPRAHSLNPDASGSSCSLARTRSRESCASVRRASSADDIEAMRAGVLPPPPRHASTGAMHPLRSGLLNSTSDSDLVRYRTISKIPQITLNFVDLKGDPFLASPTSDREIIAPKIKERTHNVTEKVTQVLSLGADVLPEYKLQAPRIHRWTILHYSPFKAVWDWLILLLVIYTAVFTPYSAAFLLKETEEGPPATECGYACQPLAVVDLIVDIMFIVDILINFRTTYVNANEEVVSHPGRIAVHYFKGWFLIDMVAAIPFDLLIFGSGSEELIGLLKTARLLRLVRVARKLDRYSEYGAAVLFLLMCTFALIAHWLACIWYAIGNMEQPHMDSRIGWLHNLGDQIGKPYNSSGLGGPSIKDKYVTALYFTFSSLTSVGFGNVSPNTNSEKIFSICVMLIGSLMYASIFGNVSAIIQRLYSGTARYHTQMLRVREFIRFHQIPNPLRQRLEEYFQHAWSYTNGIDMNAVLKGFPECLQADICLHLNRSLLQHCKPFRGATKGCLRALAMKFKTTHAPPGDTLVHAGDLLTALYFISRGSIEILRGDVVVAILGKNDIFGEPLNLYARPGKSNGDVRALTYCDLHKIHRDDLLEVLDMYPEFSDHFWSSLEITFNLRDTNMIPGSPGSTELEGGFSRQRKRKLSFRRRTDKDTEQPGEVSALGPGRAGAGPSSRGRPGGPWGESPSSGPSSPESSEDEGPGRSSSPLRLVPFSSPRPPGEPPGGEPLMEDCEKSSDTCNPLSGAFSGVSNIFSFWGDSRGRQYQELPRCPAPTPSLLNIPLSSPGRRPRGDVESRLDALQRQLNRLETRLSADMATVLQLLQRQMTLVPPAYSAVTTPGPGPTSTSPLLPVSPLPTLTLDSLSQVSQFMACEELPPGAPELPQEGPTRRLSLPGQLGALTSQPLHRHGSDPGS
Sequence of hERG (KCNH2) (Q12809 whole entry): as above

**Q.** For `Nc1nc(C2CCCC2)cc(N2CCNCC2)n1`, which Tmax [1] is on record?
**A.** Its Tmax is 4 h.

**Q.** And the Ki (Histamine H3 receptor)?
**A.** The Ki was 24 nM.

**Q.** What about the clearance [2] of the same compound?
**A.** The clearance was 10.5 mL/min/kg.

**Q.** What about the EC50 (Histamine H4 receptor [3]) of the same compound?
**A.** The EC50 was 7.3 nM.

**Q.** What about the AUC [4] of the same compound?
**A.** Its AUC is 20.6 µM·h.

**Q.** What about the bioavailability [5] of the same compound?
**A.** Its bioavailability is 20.7%.

**Q.** And the Tmax [6]?
**A.** Its Tmax is 2 h.

**Q.** What about the bioavailability [7] of the same compound?
**A.** Its bioavailability is 114%.

**Q.** What about the Papp A→B [8] of the same compound?
**A.** Its Papp A→B is 32 ×10⁻⁶ cm/s.

**Q.** What about the EC50 (Histamine H4 receptor [9]) of the same compound?
**A.** The EC50 was over 10000 nM.

**Q.** And the Ki (Histamine H4 receptor [10])?
**A.** The Ki was 1.2 nM.

**Q.** And the Ki (Histamine H4 receptor [11])?
**A.** Its Ki is 20 nM.

**Q.** What about the Vd [12] of the same compound?
**A.** The Vd was 2.7 L/kg.

**Q.** What about the half-life [13] of the same compound?
**A.** The half-life was 1.43 h.

**Q.** And the INH [14]?
**A.** Its INH is over 10 µM.

**Q.** What about the Kb (Histamine H4 receptor [15]) of the same compound?
**A.** The Kb was 10 nM.

**Q.** And the half-life [16]?
**A.** Its half-life is 9.01 h.

**Q.** What about the bioavailability [17] of the same compound?
**A.** Its bioavailability is 20%.

**Q.** What about the Vdss (Rattus norvegicus [18]) of the same compound?
**A.** Its Vdss is 3.1 L/kg.

**Q.** And the C0 [19]?
**A.** The C0 was 1760 nM.

**Q.** And the half-life [20]?
**A.** Its half-life is 10.8 h.

**Q.** And the CL (Canis familiaris [21])?
**A.** The CL was 353.2 mL/min/kg.

**Q.** What about the Cmax [22] of the same compound?
**A.** Its Cmax is 1490 nM.

**Q.** And the AUC [23]?
**A.** Its AUC is 5 µM·h.

**Q.** What about the AUC [24] of the same compound?
**A.** The AUC was 8.2 µM·h.

**Q.** And the C0 [25]?
**A.** Its C0 is 25000 nM.

**Q.** And the Cmax [26]?
**A.** Its Cmax is 310 nM.

**Q.** What about the half-life [27] of the same compound?
**A.** The half-life was 8.7 h.

**Q.** And the Cmax [28]?
**A.** Its Cmax is 600 nM.

**Q.** And the half-life [29]?
**A.** The half-life was over 1.67 h.

**Q.** And the Vd [30]?
**A.** Its Vd is 24.4 L/kg.

**Q.** And the Papp B→A [31]?
**A.** Its Papp B→A is 16 ×10⁻⁶ cm/s.

**Q.** And the t1/2 (Rattus norvegicus [32])?
**A.** Its t1/2 is 2.2 h.

**Q.** What about the inhibition at 3 µM (hERG (KCNH2)) of the same compound?
**A.** Its inhibition at 3 µM is 21%.

**Q.** What about the half-life [33] of the same compound?
**A.** Its half-life is 1.1 h.

**Q.** And the AUC (Canis familiaris [34])?
**A.** The AUC was 5.38 µM·h.

**Q.** And the AUC [35]?
**A.** The AUC was 30.8 µM·h.

**Q.** And the half-life [36]?
**A.** Its half-life is 9 h.

**Q.** And the CL (Rattus norvegicus [37])?
**A.** The CL was 7.03 mL/min/kg.

**Q.** What about the Kb (Histamine H4 receptor [38]) of the same compound?
**A.** Its Kb is 0.316 nM.

**Q.** For `CN[C@@H]1CCN(c2cc(C3CCC3)nc(N)n2)C1`, which EC50 (Histamine H4 receptor [9]) is on record?
**A.** Its EC50 is over 10000 nM.

**Q.** And the Ki (Histamine H4 receptor [10])?
**A.** Its Ki is 2.4 nM.

**Q.** What about the Kb (Histamine H4 receptor [38]) of the same compound?
**A.** The Kb was 0.398 nM.

**Q.** Which EC50 (Histamine H4 receptor [9]) does the source give for `CN[C@@H]1CCN(c2cc(C3CC3)nc(N)n2)C1` here?
**A.** Its EC50 is over 10000 nM.

**Q.** And the Kb (Histamine H4 receptor [38])?
**A.** The Kb was 7.94 nM.

**Q.** With `CN[C@@H]1CCN(c2nc(N)nc3c2oc2ncc(Cl)cc23)C1` as the compound, how does the Ki (Histamine H4 receptor [10]) read?
**A.** Its Ki is 9 nM.

**Q.** With `CN[C@H]1CCN(c2cc(C3CCCC3)nc(N)n2)C1` as the compound, how does the EC50 (Histamine H4 receptor [9]) read?
**A.** Its EC50 is over 10000 nM.

**Q.** What about the Ki (Histamine H4 receptor [10]) of the same compound?
**A.** The Ki was 25 nM.

**Q.** Which Ki (Histamine H4 receptor [10]) does the source give for `Nc1nc(C2CCCC2)cc(N2C[C@@H]3NCCO[C@@H]3C2)n1` (relative stereo) here?
**A.** Its Ki is 520 nM.

**Q.** Which EC50 (Histamine H4 receptor [9]) does the source give for `CCCCc1cc(N2CC[C@@H](NC)C2)nc(N)n1` here?
**A.** The EC50 was over 10000 nM.

**Q.** What about the Ki (Histamine H4 receptor [10]) of the same compound?
**A.** Its Ki is 1.5 nM.

**Q.** And the Kb (Histamine H4 receptor [38])?
**A.** The Kb was 3.98 nM.

**Q.** For `CN1CCN(C(=O)c2nc3cc(Cl)ccc3[nH]2)CC1`, which Ki (Histamine H4 receptor [10]) is on record?
**A.** The Ki was 20 nM.
